In the M2OR odorant receptor database:
Where a chain is given by its changes, count along the chain named.

Legend:
Settings in all cases: stereoisomer not certain
OR3A1 (Homo sapiens) = target: T1, OR3A1 (Homo sapiens) (UniProt P47881)
T1 sequence (whole entry): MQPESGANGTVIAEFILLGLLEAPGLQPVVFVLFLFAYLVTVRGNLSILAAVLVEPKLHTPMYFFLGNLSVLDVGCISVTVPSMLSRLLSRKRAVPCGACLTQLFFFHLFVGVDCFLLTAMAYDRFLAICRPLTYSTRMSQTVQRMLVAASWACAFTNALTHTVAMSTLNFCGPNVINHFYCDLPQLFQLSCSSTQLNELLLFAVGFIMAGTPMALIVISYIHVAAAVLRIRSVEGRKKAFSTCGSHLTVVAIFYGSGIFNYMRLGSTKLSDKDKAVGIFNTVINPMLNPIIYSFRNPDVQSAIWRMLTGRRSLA
Method in brief: (§1)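 Each receptor–molecule pair is labelled responsive or non-responsive (inactive) according to whether the original authors judged the measured signal statistically different from baseline. The data were taken from the main text and supplementary material of published papers and checked for typos and inconsistencies. Assay methods differed by source, with transient luciferase assays in mammalian cell lines being common.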

OR2W3 (Homo sapiens) = target: T2, OR2W3 (Homo sapiens) (UniProt Q7Z3T1)
T2 sequence (whole entry): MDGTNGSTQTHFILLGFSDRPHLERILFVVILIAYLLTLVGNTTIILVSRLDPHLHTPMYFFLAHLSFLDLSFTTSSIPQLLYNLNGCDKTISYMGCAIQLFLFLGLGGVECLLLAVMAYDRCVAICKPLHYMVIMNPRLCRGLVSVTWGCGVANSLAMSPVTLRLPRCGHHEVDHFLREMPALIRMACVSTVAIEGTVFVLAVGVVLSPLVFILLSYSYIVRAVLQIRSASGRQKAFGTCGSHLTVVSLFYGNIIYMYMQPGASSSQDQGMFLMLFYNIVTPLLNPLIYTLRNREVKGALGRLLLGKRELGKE
Method in brief: as §1

OR2W5P (Homo sapiens) = target: T3, OR2W5P (Homo sapiens) (UniProt A6NFC9)
T3 sequence (whole entry): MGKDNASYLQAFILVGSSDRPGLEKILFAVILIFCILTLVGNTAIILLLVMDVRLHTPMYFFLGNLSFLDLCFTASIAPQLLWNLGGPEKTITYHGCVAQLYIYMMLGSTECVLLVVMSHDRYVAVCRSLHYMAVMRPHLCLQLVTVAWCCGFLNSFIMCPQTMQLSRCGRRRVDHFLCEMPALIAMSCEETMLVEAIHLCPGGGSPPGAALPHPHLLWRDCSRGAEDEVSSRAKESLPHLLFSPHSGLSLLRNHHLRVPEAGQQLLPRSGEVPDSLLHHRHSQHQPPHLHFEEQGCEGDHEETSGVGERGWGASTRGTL
Method in brief: as §1

OR2Y1 (Homo sapiens) = target: T4, OR2Y1 (Homo sapiens) (UniProt Q8NGV0)
T4 sequence (whole entry): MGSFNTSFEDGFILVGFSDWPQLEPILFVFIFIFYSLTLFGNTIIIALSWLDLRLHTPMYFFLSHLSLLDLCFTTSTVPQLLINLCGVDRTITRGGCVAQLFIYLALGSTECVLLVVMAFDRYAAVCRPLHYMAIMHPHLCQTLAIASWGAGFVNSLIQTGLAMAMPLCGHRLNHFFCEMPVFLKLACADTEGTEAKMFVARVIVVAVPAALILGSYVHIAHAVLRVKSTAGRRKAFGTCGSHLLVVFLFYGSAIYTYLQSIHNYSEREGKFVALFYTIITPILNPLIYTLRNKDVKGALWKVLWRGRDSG
Method in brief: as §1

OR2Y1 = system: T5, OR2Y1
T5 sequence (whole entry): T4 sequence (whole entry) with V200L
Method in brief: as §1

OR2Z1 (Homo sapiens) = target: T6, OR2Z1 (Homo sapiens) (UniProt Q8NG97)
T6 sequence (whole entry): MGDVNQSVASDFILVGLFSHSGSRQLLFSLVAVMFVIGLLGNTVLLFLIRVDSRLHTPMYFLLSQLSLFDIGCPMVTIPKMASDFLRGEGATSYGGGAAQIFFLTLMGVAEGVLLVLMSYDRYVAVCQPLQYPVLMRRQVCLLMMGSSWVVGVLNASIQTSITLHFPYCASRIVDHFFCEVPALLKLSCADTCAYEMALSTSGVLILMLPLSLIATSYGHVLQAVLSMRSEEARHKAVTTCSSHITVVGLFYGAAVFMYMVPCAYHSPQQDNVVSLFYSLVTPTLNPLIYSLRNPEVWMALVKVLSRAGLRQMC
Method in brief: as §1

OR3A1 = system: T7, OR3A1
T7 sequence (whole entry): T1 sequence (whole entry) with R125Q
Method in brief: as §1

OR3A2 (Homo sapiens) = target: T8, OR3A2 (Homo sapiens) (UniProt P47893)
T8 sequence (whole entry): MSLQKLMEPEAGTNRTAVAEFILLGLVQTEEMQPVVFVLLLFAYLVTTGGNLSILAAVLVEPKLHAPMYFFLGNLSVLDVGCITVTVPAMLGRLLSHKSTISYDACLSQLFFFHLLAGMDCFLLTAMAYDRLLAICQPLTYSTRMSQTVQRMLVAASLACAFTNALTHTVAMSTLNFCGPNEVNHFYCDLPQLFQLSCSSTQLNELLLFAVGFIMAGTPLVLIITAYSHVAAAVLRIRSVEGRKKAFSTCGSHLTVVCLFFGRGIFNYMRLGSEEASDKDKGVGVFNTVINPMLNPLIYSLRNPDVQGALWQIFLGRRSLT
Method in brief: as §1

OR3A2 R317K = system: T9, OR3A2 R317K
T9 sequence (whole entry): T8 sequence (whole entry) with R317K
Method in brief: as §1

OR3A3 (Homo sapiens) = target: T10, OR3A3 (Homo sapiens) (UniProt P47888)
T10 sequence (whole entry): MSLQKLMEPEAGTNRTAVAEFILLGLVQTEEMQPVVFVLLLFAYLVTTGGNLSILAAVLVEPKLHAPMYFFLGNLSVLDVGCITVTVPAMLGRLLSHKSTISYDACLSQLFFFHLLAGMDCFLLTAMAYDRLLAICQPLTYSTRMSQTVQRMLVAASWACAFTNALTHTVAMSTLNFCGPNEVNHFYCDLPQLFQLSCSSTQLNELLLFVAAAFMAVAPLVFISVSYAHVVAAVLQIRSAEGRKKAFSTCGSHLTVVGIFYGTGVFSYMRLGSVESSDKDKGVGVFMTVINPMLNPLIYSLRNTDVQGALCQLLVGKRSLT
Method in brief: as §1

Measured: odorant receptor agonist call

CC(=O)CCc1ccc(O)cc1
inactive: OR3A1 (Homo sapiens)

OCC=Cc1ccccc1
inactive: OR3A1 (Homo sapiens)

CCC1OC(=O)C(O)=C1C (stereo not given)
inactive: all assays above

CCCCCCCCO
inactive: OR2W3 (Homo sapiens)

CCCCCC(S)C(C)CO (stereo not given)
not listed: OR2Y1 | OR3A1 | OR3A2 R317K
inactive: all other assays above

CC1CCCCCCCCCCCCC(=O)C1 (stereo not given)
inactive: OR2W3 (Homo sapiens) | OR2Y1 (Homo sapiens) | OR2Z1 (Homo sapiens) | OR3A1 (Homo sapiens) | OR3A2 (Homo sapiens) | OR3A3 (Homo sapiens)

CC1=C(O)C(=O)C(C)O1 (stereo not given)
inactive: all assays above

CC(C=O)Cc1ccccc1 (stereo not given)
active: OR3A1 (Homo sapiens)

CCCCCC1=C(C)CCC1=O
active: OR3A1 (Homo sapiens)

CCC(O)c1ccccc1 (stereo not given)
inactive: OR3A1 (Homo sapiens)

CCCC(S)CCOC(C)=O (stereo not given)
inactive: all assays above

CC(CC=O)c1ccccc1 (stereo not given)
active: OR3A1 (Homo sapiens)

CC1=C(O)C(=O)OC1C (stereo not given)
inactive: all assays above

CCCCC(S)C(C)CO (stereo not given)
not listed: OR2Y1 | OR3A1 | OR3A2 R317K
inactive: all other assays above

OCCc1ccccc1
inactive: OR3A1 (Homo sapiens)

Cc1ccc(CC(C)C=O)cc1 (stereo not given)
active: OR3A1 (Homo sapiens)

CC(C=O)=Cc1ccccc1
inactive: OR3A1 (Homo sapiens)
